Screening results as filed in PubChem.
This is a sample that favours compounds with a hit; in the whole collection about 2.2% have one here.
DENV2 CPE = DENV2-induced cell death inhibition; DENV2-infected cells, cytopathic effect rescue, plate reader; CPE inhibition, % at 9.99 µM; hit rate 1.7% among 350,000; AID 651640; in the data active = CPE inhibition above about 20%, passing the limit was not always enough; inconclusive = no clear call, values can overlap the other calls; tested in BHK-21 cells;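 also: 0% = median of neutral control wells and 100% = median of positive control wells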
Statin myotox sup = protects C2C12 myotubes from simvastatin toxicity; ATP luminescence, 48 h; scaled: DMSO 0, geranylgeraniol control 100; rescue of ATP level, % at 7.49 µM; hit rate 0.78% among 330,000;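 active = mean ATP rescue above about 67%, or every replicate alone reaching that limit, limit read from the data, passing the limit was not always enough; inconclusive = no clear call, values can overlap the other calls; inactive = mean under the limit and some replicate under it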;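 also: myotubes were challenged with 10 µM simvastatin during compound exposure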
E-sel inducer = E-selectin induction on HUVECs. HUVEC E-selectin immunofluorescence imaging; normalized: neutral wells 0, TNF-alpha wells 100. activation, % at 7.58 µM. hit rate 0.37% among 260,000;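 active = mean E-selectin-positive cell signal at least 10% of the positive control, reached in at least 60% of replicates, without over 20% cell loss; inconclusive = no rule given, readout overlaps actives, possibly toxicity-flagged; inactive = the rest, including those meeting only one limit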
Target sequence (P16581 whole entry, looked up): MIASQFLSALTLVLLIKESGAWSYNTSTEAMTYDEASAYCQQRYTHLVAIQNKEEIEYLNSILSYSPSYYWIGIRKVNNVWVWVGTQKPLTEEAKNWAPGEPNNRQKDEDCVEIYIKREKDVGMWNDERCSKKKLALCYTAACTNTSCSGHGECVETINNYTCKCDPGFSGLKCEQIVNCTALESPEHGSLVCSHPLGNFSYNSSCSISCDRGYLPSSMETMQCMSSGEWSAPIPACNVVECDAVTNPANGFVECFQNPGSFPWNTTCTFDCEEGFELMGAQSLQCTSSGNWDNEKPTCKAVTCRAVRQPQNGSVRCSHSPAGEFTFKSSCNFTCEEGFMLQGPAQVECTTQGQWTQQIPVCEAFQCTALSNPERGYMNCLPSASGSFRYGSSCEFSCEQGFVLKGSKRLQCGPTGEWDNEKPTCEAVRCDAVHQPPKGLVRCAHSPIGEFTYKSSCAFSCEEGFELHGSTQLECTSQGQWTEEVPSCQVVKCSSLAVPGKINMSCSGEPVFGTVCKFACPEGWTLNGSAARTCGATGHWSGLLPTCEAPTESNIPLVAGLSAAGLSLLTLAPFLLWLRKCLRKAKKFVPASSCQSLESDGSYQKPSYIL
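material = human umbilical vein endothelial cells (HUVEC), E-selectin induction | quantity = 3,000 cells/well | medium = EGM-2 growth medium on 0.1% gelatin-coated wells | technique = immunofluorescence imaging | read-out basis = % PE-positive cells | control set = TNF-alpha positive control, DMSO neutral control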
Numbers without * were called inactive; ? = inconclusive; nt = not tested or not shown; ! = repeats disagree.

SMILES | DENV2 CPE | Statin myotox sup | E-sel inducer
C[C@@H]1CN([C@H](C)CO)C(=O)c2ccccc2-c2ccccc2CO[C@H]1CN(C)C(=O)c1cc(Cl)cc(Cl)c1 | 28.7* | nt | -0.3
C[C@H]1CN([C@@H](C)CO)C(=O)c2cc(NC(=O)CCN3CCOCC3)ccc2O[C@@H]1CN(C)S(=O)(=O)c1ccc(Cl)cc1 | -10.1 | 8.4 | ?
CCC(=O)N1CCC2(CC1)CN(C(=O)Nc1ccc(F)cc1)[C@H](CO)c1c2c2ccc(OC)cc2n1C | 7.5 | nt | -0.4
C[C@@H]1CN([C@H](C)CO)C(=O)Cc2cc(NC(=O)Nc3ccc4c(c3)OCO4)ccc2O[C@@H]1CN(C)C(=O)Nc1ccc(F)cc1 | 2.2 | -18.6 | -0.1
Cc1ccc2ccc(C(Nc3ccccc3)c3ccc(C(C)C)cc3)c(O)c2n1 (centres undefined) | -4.7 | nt | 0.0
O=C(c1cccc(NC2=NC3CS(=O)(=O)CC3S2)c1)N1CCN(c2ncccn2)CC1 (centres undefined) | 5.1 | -4.5 | -0.4
O=C(COC(=O)c1cc(=O)[nH]c2ccccc12)c1ccccc1 | -4.4 | 3.5 | -1.4
Cc1noc(C)c1S(=O)(=O)Nc1ccc2c(c1)C(=O)N([C@H](C)CO)C[C@H](C)[C@@H](CN(C)C(=O)C1CCCCC1)OCCCC[C@H](C)O2 | -8.2 | nt | -0.3
COc1ccc(S(=O)(=O)Nc2ccc3c(c2)C(=O)N([C@H](C)CO)C[C@H](C)[C@@H](CN(C)C(=O)Nc2c(C)noc2C)O3)cc1 | 14.7 | 125.8* | 0.3
COc1ccc(-c2ccc3n(c2=O)C[C@H]2[C@H](CO)[C@@H](C(=O)NCCN4CCCC4)N(C)[C@@H]32)cc1 | -2.1 | nt | 0.0
C[C@H](CO)N1C[C@H](C)[C@@H](CN(C)Cc2ccc(F)cc2)Oc2ncc(C#CCN(C)C)cc2C1=O | 20.7* | 27.6 | -0.8
COc1ccc(-c2cc3ccccc3[nH]2)cc1 | 2.1 | -11.8 | nt
C[C@@H]1CCCCO[C@H](CN(C)Cc2ccc3c(c2)OCO3)[C@@H](C)CN([C@H](C)CO)C(=O)c2cc(NC(=O)NC3CCCCC3)ccc2O1 | ? | nt | -0.2
O=S(=O)(c1ccccc1F)N1CCCCN2[C@H](C1)[C@@H](c1ccc(-c3ccccc3)cc1)[C@@H]2CO | 3.5 | nt | nt
Cc1noc(C)c1NC(=O)N(C)C[C@H]1Oc2c(NC(=O)C3CC3)cccc2C(=O)N([C@H](C)CO)C[C@H]1C | 24.4* | -4.6 | -0.5
COc1ccc(Cc2nc(C(=O)Nc3ccc(OC)cc3)cs2)cc1 | nt | 122.4* | nt
Cc1ccc(S(=O)(=O)N(C)C[C@@H]2OCc3ccccc3-c3ccccc3C(=O)N([C@H](C)CO)C[C@@H]2C)cc1 | 7.0 | 0.1 | -0.4
O=C(C1CCCCC1)N1C[C@H](O)[C@@H](n2cc(C3CC3)nn2)C[C@@H]1c1ccccc1 | 85.9* | -0.3 | 1.1
O=C(C[C@H]1CC[C@H](NC(=O)Nc2cc(F)ccc2F)[C@H](CO)O1)Nc1ccc(-c2ccccc2)cc1 | 9.6 | 6.4 | 11.2
CO[C@H]1CN(C)C(=O)c2cc(NC(=O)c3ccc(-c4ccccc4)cc3)ccc2OC[C@H](C)NC[C@@H]1C | 22.8* | -30.5 | 0.3
C[C@@H]1CN([C@@H](C)CO)C(=O)c2cc(C#CCN(C)C)cnc2O[C@H]1CN(C)Cc1ccc(F)cc1 | -1.7 | 12.8 | 0.0
N#C[C@@H]1[C@H](c2ccccc2-c2ccccc2)[C@H](CO)N1C(=O)NC1CCCC1 | -16.3 | nt | -0.2
C[C@@H]1CN([C@H](C)CO)C(=O)Cc2cc(NS(=O)(=O)c3ccccc3)ccc2O[C@@H]1CN(C)Cc1ccc(-c2ccccc2)cc1 | 56.2* | 24.7 | 0.5
CCc1nc2c(c(=O)[nH]1)C1(CCCC1)Cc1ccccc1-2 | nt | -31.8 | nt
Cc1cccc(C)c1NC(=O)CNC(=O)c1ccc2c(c1)NC(=O)CS2 | -1.9 | nt | -0.1
SMILES | DENV2 CPE | Statin myotox sup | E-sel inducer
c1ccc(C[C@H]2CN=C(Nc3ccccc3)N2CCCC2CCCCC2)cc1 | 0.5 | -16.5 | 0.0
COc1ccc(NC(=O)N(C)C[C@@H]2OCCCC[C@@H](C)Oc3ccc(NC(=O)Nc4ccc(F)cc4)cc3C(=O)N([C@H](C)CO)C[C@@H]2C)cc1 | -6.6 | nt | -0.1
Cc1ccc(S(=O)(=O)N[C@@H]2CC[C@@H](CCNC(=O)C3CCOCC3)O[C@@H]2CO)cc1 | 2.7 | 6.0 | -0.3
COc1ccc(NC(=O)Nc2ccc3c(c2)C(=O)N([C@@H](C)CO)C[C@H](C)[C@@H](CN(C)C(=O)Nc2ccc(F)cc2)O3)cc1 | -2.6 | 20.2 | 1.6
CN1CCN(C(=O)C[C@@H]2CC[C@H]3[C@@H](COC[C@@H](O)CN3S(=O)(=O)c3cccc(F)c3)O2)CC1 | -2.2 | -7.7 | 0.1
CC(=O)N1[C@H](CN(C(=O)c2ccccc2)C(C)C)[C@H](c2ccccc2)[C@@H]1CO | nt | -13.3 | 1.0
C[C@@H]1CN([C@@H](C)CO)C(=O)Cc2cc(NS(=O)(=O)c3ccccc3)ccc2O[C@@H]1CN(C)Cc1ccc(-c2ccccc2)cc1 | 44.0* | 14.8 | 0.0
Cc1noc(C)c1NC(=O)N(C)C[C@@H]1Oc2ccc(NC(=O)C3CCCCC3)cc2CC(=O)N([C@H](C)CO)C[C@H]1C | 2.2 | 17.7 | 0.0
COCCNCC(=O)NC12CC3CC(CC(C3)C1)C2 | nt | 117.4* | nt
CCO[C@H]1OC(C(=O)O)=C[C@@H](c2coc3ccccc3c2=O)[C@@H]1CCCO | -11.7 | 22.3 | 0.3
CO[C@H]1CN(C)C(=O)c2ccc(NC(=O)NC(C)C)cc2OC[C@H](C)N(CCC(F)(F)F)C[C@@H]1C | -4.6 | -21.7 | -0.1
CCCC(=O)Nc1ccc2c(c1)OC[C@H](C)N(Cc1cncnc1)C[C@H](C)[C@@H](OC)CN(C)C2=O | -6.7 | nt | -0.1
COc1ccc(CN(C)C[C@H]2Oc3ccc(NS(=O)(=O)c4ccc(Cl)cc4)cc3CC(=O)N([C@@H](C)CO)C[C@@H]2C)cc1 | 24.5* | 86.0* | 0.0
CCOc1ccc(C=NNc2ccc(S(=O)(=O)Nc3ccccc3C(=O)O)cc2[N+](=O)[O-])cc1 | 4.6 | 3.8 | nt
C[C@@H]1CN([C@H](C)CO)C(=O)c2cc(NC(=O)c3ccccc3)ccc2O[C@@H](C)CCCCO[C@H]1CN(C)C(=O)CCC(F)(F)F | 16.6 | nt | 0.7
C[C@H](NC(=O)[C@@H]1[C@@H](CO)[C@@H]2Cn3c(cccc3=O)[C@@H]2N1CCC(F)(F)F)c1ccccc1 | -0.5 | -6.1 | 0.3
C[C@@H]1CN([C@H](C)CO)C(=O)c2cc(NS(C)(=O)=O)ccc2O[C@H]1CN(C)C(=O)Nc1ccccc1 | 4.1 | 1.4 | 69.2*
COCCCNC(=O)C[C@H]1C[C@H](C(=O)N(C(C)C)C(C)C)[C@@]2(C)c3[nH]c4cc(CCC(=O)N(C)C)ccc4c3CCN2C1=O | 36.8* | -1.3 | nt
C[C@H](CO)N1C[C@H](C)[C@H](CN(C)C(=O)Nc2ccc(C(F)(F)F)cc2)OCCCC[C@H](C)Oc2ccc(NS(=O)(=O)c3ccccc3)cc2C1=O | 40.5* | nt | 0.0
C/C=C/c1ccc([C@@H]2[C@@H](CO)N(C(C)=O)[C@H]2CN(CC(C)C)C(C)=O)cc1 | ? | -0.6 | 0.1
CNC[C@H]1OCCCC[C@@H](C)Oc2ccc(NC(=O)Nc3ccc4c(c3)OCO4)cc2C(=O)N([C@H](C)CO)C[C@H]1C | -5.6 | -5.2 | -0.1
COc1ccccc1NC(=O)N[C@H]1CC[C@H](CCNS(=O)(=O)c2ccc(F)cc2)O[C@@H]1CO | -9.1 | -3.5 | -2.3
COc1ccccc1CCN=C(N)NS(=O)(=O)c1ccc(F)cc1 | 54.8* | nt | 0.0
COCC(=O)Nc1ccc2c(c1)C(=O)N(C)[C@H]1CC[C@@H](CC(=O)Nc3ccccc3)O[C@@H]1CO2 | 8.3 | -7.6 | 0.3
C[C@@H]1CN([C@H](C)CO)S(=O)(=O)c2ccc(C#C[C@@H](C)O)cc2O[C@H]1CN(C)Cc1ccncc1 | -0.6 | -38.3 | 0.2
Cc1noc(C)c1NC(=O)Nc1ccc2c(c1)CC(=O)N([C@H](C)CO)C[C@@H](C)[C@@H](CN(C)Cc1ccccc1)O2 | 2.0 | 1.0 | -0.3
